Test results reported in ChEMBL document CHEMBL1144714, “Reaction of rosmarinic acid with nitrite ions in acidic conditions: discovery of nitro- and dinitrorosmarinic acids as new anti-HIV-1 agents” (J Med Chem, 2008).

What was measured:
[1] = biological target: T1, Human immunodeficiency virus type 1 integrase (Human immunodeficiency virus 1, UniProt Q7ZJM1); test: Inhibition of HIV1 integrase using labelled oligonucleotide substrate in presence of bovine serum albumin by ELISA
[2] = biological target: T1, Human immunodeficiency virus type 1 integrase; test: Inhibition of HIV1 integrase using labelled oligonucleotide substrate by ELISA
[3] = biological target: T1, Human immunodeficiency virus type 1 integrase; test: Inhibition of HIV1 integrase using labelled U5A/U5B double stranded DNA substrate
[4] = biological target: T1, Human immunodeficiency virus type 1 integrase; test: Inhibition of HIV1 integrase 3'-processing activity using labelled oligonucleotide substrate by ELISA
[5] = biological target: T1, Human immunodeficiency virus type 1 integrase; test: Inhibition of HIV1 integrase strand transfer activity using labelled oligonucleotide substrate by ELISA
[6] = test system: Human immunodeficiency virus 1; test: Antiviral activity against HIV1 3B infected in human MT4 cells assessed as reduction of virus-induced cytopathogenicity by MTT assay; type: functional, organism-based; details: Human immunodeficiency virus 1, 3B
Procedure, shortened: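 MT-4 lymphocytes infected with 100–300 CCID50 of HIV-1 IIIB stock (CCID50 titrated on MT-4 cells), in the presence of 5-fold serial compound dilutions. Protection against virus-induced cytopathic effect read by MTT reduction to formazan, measured spectrophotometrically. EC50 = concentration giving 50% protection against CPE.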

[7] = Cytotoxicity against human MT4 cells by MTT method; type: cell-based
Procedure, shortened: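 Uninfected MT-4 lymphocytes run in parallel with the antiviral assay, with 5-fold serial compound dilutions. Viability read by MTT reduction to formazan, measured spectrophotometrically. CC50 = concentration reducing MT-4 viability by 50%.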

[8] = Selectivity index, ratio of CC50 for human MT4 cells to EC50 for HIV1 3B; type: functional
Procedure, shortened: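 Ratio CC50/EC50 from parallel MT-4/MTT assays. CC50 comes from uninfected MT-4 cells and EC50 from MT-4 cells infected with 100–300 CCID50 of HIV-1 IIIB. Both assays used 5-fold serial dilutions.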

Albumin = Albumin (Bos taurus, UniProt P02769); test: Binding affinity to BSA by fluorescence quenching assay; type: ADME; details: cattle, isolated protein
Chain of Albumin (P02769 whole entry): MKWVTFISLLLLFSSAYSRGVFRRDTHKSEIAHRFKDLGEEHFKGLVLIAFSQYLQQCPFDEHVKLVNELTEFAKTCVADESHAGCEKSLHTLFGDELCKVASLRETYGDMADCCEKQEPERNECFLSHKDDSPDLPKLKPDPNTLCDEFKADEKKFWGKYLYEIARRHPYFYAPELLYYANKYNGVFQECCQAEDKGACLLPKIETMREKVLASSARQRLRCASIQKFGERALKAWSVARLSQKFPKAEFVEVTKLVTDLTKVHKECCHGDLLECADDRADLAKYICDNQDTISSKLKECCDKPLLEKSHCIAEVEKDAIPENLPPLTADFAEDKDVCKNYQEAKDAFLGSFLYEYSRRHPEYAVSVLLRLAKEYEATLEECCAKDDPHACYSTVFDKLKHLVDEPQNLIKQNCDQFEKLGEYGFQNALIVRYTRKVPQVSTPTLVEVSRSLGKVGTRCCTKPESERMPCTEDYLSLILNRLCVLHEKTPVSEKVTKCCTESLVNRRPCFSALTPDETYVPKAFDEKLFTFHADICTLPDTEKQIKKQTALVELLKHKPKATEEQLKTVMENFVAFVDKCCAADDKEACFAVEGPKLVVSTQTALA
Procedure, shortened: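 BSA tryptophan fluorescence quenching at pH 7.4 on binding of the compound. Data fitted as Stern–Volmer plots, and the slope of the linear fit was taken as the quenching constant.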

[9] = biological target: Human immunodeficiency virus type 1 reverse transcriptase (Human immunodeficiency virus 1, UniProt Q72547); test: Inhibition of HIV1 reverse transcriptase

T1 sequence (Q7ZJM1 whole entry): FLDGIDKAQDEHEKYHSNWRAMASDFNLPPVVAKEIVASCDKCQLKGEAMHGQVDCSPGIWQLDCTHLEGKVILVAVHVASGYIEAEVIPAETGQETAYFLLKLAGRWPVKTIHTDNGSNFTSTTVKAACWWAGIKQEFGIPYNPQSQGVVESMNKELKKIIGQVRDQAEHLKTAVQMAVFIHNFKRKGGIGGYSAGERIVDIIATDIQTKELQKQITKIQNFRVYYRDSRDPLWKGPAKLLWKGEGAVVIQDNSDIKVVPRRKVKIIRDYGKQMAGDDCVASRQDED

Compound	IC50 [1]	IC50 [2]	IC50 [3]	IC50 [4]	IC50 [5]	EC50 [6]	CC50 [7]	Ratio CC50/EC50 [8]	K (Albumin)	IC50 [9]
O=C(/C=C/c1ccc(O)c(O)c1)O[C@H](Cc1cc(O)c(O)cc1[N+](=O)[O-])C(=O)O	54.7 µM	1.4 µM	0.026 µM	> 247 µM	3.7 µM	39 µM	160 µM	4	17460 10^3/M	
O=C(NCc1ccc(F)cc1)c1nc(N2CCCCS2(=O)=O)c2cccnc2c1O							2.2 µM	457		
O=C(/C=C/c1cc(O)c(O)cc1[N+](=O)[O-])O[C@H](Cc1cc(O)c(O)cc1[N+](=O)[O-])C(=O)O	20.8 µM	0.15 µM	0.03 µM	52.2 µM	0.07 µM	12 µM	45.5 µM	3.8	3300 10^3/M	
O=C(/C=C/c1ccc(O)c(O)c1)O[C@H](Cc1ccc(O)c(O)c1)C(=O)O [ROSMARINIC ACID]	63.5 µM					> 55 µM	55 µM			100 µM
